Most compounds without a hit are left out; they make up all but 1.9% or so of the library.
Tb MetRS inh – T. brucei MetRS inhibitors, primary screen, biochemical, luminescence; methionyl-tRNA synthetase (Trypanosoma brucei brucei); purified T. brucei MetRS, ATP depletion, Kinase-Glo luminescence; inhibition, % at 11.9 µM; 0.4% of 360,000 active;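 active = inhibition above a per-plate cutoff of the control wells' mean inhibition plus 3 SD, cut at about 5.5% in these data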
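Dosing: 11.9 µM single point; system: parasite MetRS enzyme; technique: luminescence of leftover ATP; times: 15 min enzyme-compound preincubation, 2 h reaction, 10 min detection, 25 °C; replicates: each compound tested once; read-out basis: percent inhibition relative to median high and low control wells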
PLCb3 inh – human PLC-beta3 inhibitors, primary screen, biochemical, fluorescence; Purified PLC-beta3, fluorogenic substrate; 0.18% of 370,000 active; 1-phosphatidylinositol 4,5-bisphosphate phosphodiesterase beta-3 (Homo sapiens), Q01970; inhibition, % at 12.2 µM
Target sequence (Q01970 whole entry, looked up): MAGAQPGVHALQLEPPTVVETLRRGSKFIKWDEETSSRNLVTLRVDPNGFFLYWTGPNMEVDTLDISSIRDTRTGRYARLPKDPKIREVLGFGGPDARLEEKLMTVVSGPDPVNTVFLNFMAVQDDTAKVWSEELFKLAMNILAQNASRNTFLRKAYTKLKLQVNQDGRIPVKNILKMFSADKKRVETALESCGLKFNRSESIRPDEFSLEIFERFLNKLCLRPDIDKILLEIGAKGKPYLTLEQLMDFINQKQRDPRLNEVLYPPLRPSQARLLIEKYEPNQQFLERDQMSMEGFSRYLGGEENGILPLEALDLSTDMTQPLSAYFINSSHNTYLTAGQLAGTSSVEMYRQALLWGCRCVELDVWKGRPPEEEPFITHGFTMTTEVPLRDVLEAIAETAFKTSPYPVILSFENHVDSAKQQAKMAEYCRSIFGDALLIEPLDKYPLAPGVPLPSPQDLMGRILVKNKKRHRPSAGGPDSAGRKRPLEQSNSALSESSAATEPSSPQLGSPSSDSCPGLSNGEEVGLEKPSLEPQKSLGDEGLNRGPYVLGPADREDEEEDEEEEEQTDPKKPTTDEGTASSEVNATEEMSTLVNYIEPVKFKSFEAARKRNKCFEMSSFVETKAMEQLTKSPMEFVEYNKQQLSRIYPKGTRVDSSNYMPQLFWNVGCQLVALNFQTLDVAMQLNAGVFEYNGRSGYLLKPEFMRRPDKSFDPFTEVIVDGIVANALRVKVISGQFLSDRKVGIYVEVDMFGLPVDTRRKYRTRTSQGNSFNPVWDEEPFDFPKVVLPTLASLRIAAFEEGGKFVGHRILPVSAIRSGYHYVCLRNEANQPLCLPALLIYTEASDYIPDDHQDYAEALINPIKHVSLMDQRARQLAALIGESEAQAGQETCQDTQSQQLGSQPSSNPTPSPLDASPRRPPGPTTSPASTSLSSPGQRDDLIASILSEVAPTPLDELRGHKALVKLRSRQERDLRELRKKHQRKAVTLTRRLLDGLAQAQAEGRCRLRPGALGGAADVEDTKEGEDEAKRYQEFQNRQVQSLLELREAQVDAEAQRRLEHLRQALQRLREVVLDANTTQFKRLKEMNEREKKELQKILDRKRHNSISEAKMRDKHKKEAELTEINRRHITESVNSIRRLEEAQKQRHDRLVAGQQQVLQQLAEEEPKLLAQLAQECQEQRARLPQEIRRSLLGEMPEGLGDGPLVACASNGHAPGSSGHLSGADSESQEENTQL
sPLA2-III inh – human group III sPLA2 inhibitors, primary screen, biochemical, QFRET, BODIPY PC-A2 liposome substrate; Group 3 secretory phospholipase A2 (Homo sapiens), Q9NZ20; QFRET BODIPY PC-A2 liposome hydrolysis, fluorescence; inhibition, % at 12.2 µM; 0.56% of 370,000 active; AID 743126, 2013;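 active = inhibition above mean plus 3 SD of compounds lying within the high and low control bounds, cut at about 19% in these data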
PLCg1 inh – PLC-gamma1 enzyme inhibitors, primary screen, biochemical, fluorescence, purified enzyme; fluorogenic substrate; inhibition, % at 12.2 µM; 0.84% of 370,000 active; in the data active = inhibition above about 9.5%
PLCgamma1 ctr – PLC-gamma1 enzyme inhibitors, counter-screen for PLC-beta3 inhibitor project, biochemical, fluorescence. purified PLC-gamma1, fluorogenic substrate. 3.1% of 3,300 active. AID 743258, 2014. shares compounds with PLCg1 inh. inhibition, % at 12.3 µM; in the data active = inhibition above about 9.5%
PLCbeta3 conf – PLC-beta3 inhibitor confirmation, biochemical, fluorescence, purified enzyme; 1% of 3,300 active; shares compounds with PLCg1 inh; inhibition, % at 12.3 µM; fluorogenic substrate fluorescence
Numbers stand for hits; . = inactive; / = no result shown; ! = a repeat was not active. Cut-off read from the data, not from the text of the source, unless noted: active = inhibition above about 11%; inactive = the rest.

SMILES | Tb MetRS inh | PLCb3 inh | sPLA2-III inh | PLCg1 inh | PLCgamma1 ctr | PLCbeta3 conf
COc1ccc([N+](=O)[O-])cc1NC(=S)NC(NC(=O)C(c1ccccc1)c1ccccc1)C(Cl)(Cl)Cl (stereo not given) | . | . | . | 11.6 | . | .
Nc1ccn([C@@H]2O[C@H](C(=O)N[C@H](Cc3ccccc3)C(=O)N3CCN(CC(=O)N4CCCC4)CC3)[C@@H](O)[C@H]2O)c(=O)n1 | / | . | . | . | / | /
C[C@H]1C(c2ccccc2F)O[C@]2(C[C@H](O)c3ccccc3O2)C[C@@H]1O (stereo not given in full) | / | . | . | . | / | /
COc1ccc(C2=NN(C(=O)CCCC(=O)O)C(c3cn(-c4ccccc4)nc3-c3ccccc3)C2)cc1 (stereo not given) | . | . | . | 13.8 | . | .
Nc1ccn([C@@H]2O[C@H](C(=O)N[C@H](Cc3ccccc3)C(=O)N3CCSC3)[C@@H](O)[C@H]2O)c(=O)n1 | / | . | . | . | / | /
CC(C)C[C@H](NC(=O)c1nc[nH]c1C(=O)NCC(=O)OC(C)(C)C)C(=O)OCc1ccccc1 | . | . | . | 9.9 | . | .
CCOC(=O)c1cccc(NC(=O)CN(C)S(=O)(=O)c2ccc(C)c(C)c2)c1 | / | . | . | . | / | /
COC(=O)n1c(=O)oc2ccc(S(=O)(=O)N3CCCCC3)cc21 | . | . | . | . | / | /
O=C(Nc1nc(COc2ccccc2)cs1)C12CC3CC(CC(C3)C1)C2 | . | 11 | . | . | . | .
COc1ccc(S[C@]2(C(=O)N3CCN(c4ncccn4)CC3)CC(=O)N(C(=O)Nc3ccc(C)c(Cl)c3)[C@@H]2c2ccc(OC)cc2)cc1 | / | . | . | . | / | /
Cc1cccc(NC(=O)Cc2ccc(NC3=NC4CS(=O)(=O)CC4S3)cc2)c1 (stereo not given) | . | . | . | 9.7 | . | .
O=C(COC(=O)CCc1nc2ccccc2s1)Nc1cccc(S(=O)(=O)N2CCOCC2)c1 | . | . | . | 11.3 | . | .
CN(C)S(=O)(=O)c1ccc(NC(=O)CN2CCN(C(c3ccccc3)c3ccccc3)CC2)cc1 | . | . | . | 11 | . | .
Cc1nccn1CCOc1ccccc1Cl | . | . | . | 10.4 | . | .
CCOC(=O)c1sc(NC(=O)CC)nc1C | . | . | . | . | / | /
CC(C)(C)OC(=O)NCc1ccc(CNC(=O)c2[nH]cnc2C(=O)N[C@@H](Cc2ccccc2)C(=O)OC(C)(C)C)cc1 | . | . | . | 9.5 | . | .
S=c1nc[nH]c2c1[nH]c1ccccc12 | . | . | . | . | / | /
COc1cc(C(=O)NC2CCCCN(Cc3ccc(Cl)cc3)C2=O)cc(OC)c1OC (stereo not given) | / | . | . | . | / | /
Cc1ccc(N2CC(C(=O)Nc3ccc(S(=O)(=O)N4CCCC4)cc3)CC2=O)cc1 (stereo not given) | . | . | . | 15 | . | .
COc1ccc(NC(=O)Cc2ccc(C)cc2)c([N+](=O)[O-])c1 | . | 14.4 | . | . | . | .
CCC(NC(=O)c1ccc2c(ccn2Cc2cccc(-c3ccc(C(=O)O)cc3)c2)c1)c1ccccc1 (stereo not given) | / | . | . | . | / | /
Cc1ccc(-c2nc(N)n(C(=O)c3cccnc3)n2)cc1 | . | . | . | 12.4 | . | .
COc1ccc(NC(=O)c2cc(-c3cc(F)ccc3OCC3CCCO3)n[nH]2)cc1OC (stereo not given) | . | . | . | 12.1 | . | .
Cc1ccccc1OCC(=O)N(Cc1cccs1)C1CCS(=O)(=O)C1 (stereo not given) | . | . | . | . | / | /
CN(C)S(=O)(=O)c1cccc(C(=O)N/N=C\c2ccccc2)c1 | / | . | . | . | / | /
SMILES | Tb MetRS inh | PLCb3 inh | sPLA2-III inh | PLCg1 inh | PLCgamma1 ctr | PLCbeta3 conf
CCOc1ccc(CC2S/C(=N/c3ccccn3)NC2=O)cc1 (stereo not given) | . | . | . | 11.0 | . | .
C[C@H](NC(=O)[C@@H]1CSC2c3ccccc3C(=O)N21)C(=O)NCCc1ccccc1 (stereo not given in full) | . | . | . | . | / | /
CN1C2CC(OC(=O)C(CO)c3ccccc3)CC1C1OC12 (stereo not given) | . | . | . | 10.5! | . | .
CCC(Cc1ccccc1)NC(=O)C1CCN(S(=O)(=O)c2ccc3c(c2)CC(C)N3C(C)=O)CC1 (stereo not given) | . | . | . | 11.7 | . | .
Oc1ccccc1C=Nn1c(-c2ccccc2F)n[nH]c1=S | / | . | . | . | / | /
CC(NCc1ccc(S(N)(=O)=O)cc1)C(=O)NCc1ccccc1 (stereo not given) | . | . | . | . | / | /
COc1ccccc1C(CCNCc1ccc(N(C)C)cc1)c1ccc(OC(C)C)cc1 (stereo not given) | . | . | . | 10.5 | . | .
O=S(=O)(/N=C(/Nc1ccccc1)C(F)(F)F)c1ccccc1 | . | . | . | 9.6 | . | .
Cc1noc(C(=O)Nc2cccnc2)c1Cl | . | . | . | 11.7 | . | .
C=CC[C@@H]1NN2C(=O)[C@@H](C)[C@@H]3c4ccccc4C=NN3[C@@H]2c2ccccc21 | / | . | . | . | / | /
COC(=O)c1cc(NC(=O)CC2SCCNC2=O)cc(C(=O)OC)c1 (stereo not given) | . | . | . | . | / | /
c1ccc2cc3[nH]c(CNc4nc(N5CCOCC5)nc5c4ncn5-c4ccsc4)nc3cc2c1 | / | . | . | . | / | /
CCn1nc(C(=O)O)c(=O)c2cc3c(cc21)OCO3 | . | . | . | 10 | . | .
O=C(NNC(=S)NC(=O)c1ccccc1)c1ccc([N+](=O)[O-])cc1 | . | . | . | . | / | /
O=C(CCSCCc1ccccn1)Nc1ccc(Br)cc1F | . | . | . | . | / | /
COC(=O)c1cccc(N2C(=O)C[C@](Sc3ccc(OC)cc3)(C(=O)N3CCOCC3)[C@H]2c2ccc(OC)cc2)c1 | / | . | . | 14.8 | . | .
CC(c1nccs1)N(C)C(=O)CCc1nnc(CCc2ccccc2)o1 (stereo not given) | . | . | . | 11.9 | . | .
COc1ccc(CN2C3=NC(c4ccccc4)CC(=O)N3/C(=C\c3ccccc3)C2c2ccccc2)c(OC)c1 (stereo not given) | / | . | . | . | / | /
O=C(c1ccco1)N1CCC(Oc2cccnc2)CC1 | / | . | . | . | / | /
O=C(c1cccc(S(=O)(=O)N2CCCCCC2)c1)N1CCN(c2ccccc2F)CC1 | . | . | . | . | / | /
CC(C)NC(=S)N/N=C/c1cccs1 | . | . | . | 11.0 | . | .
CC(C(=O)N=Nc1c(O)[nH]c2ccccc12)n1cnc2ccccc2c1=O (stereo not given) | . | 15.7 | . | 10.4 | . | .
COC(=O)[C@]1(C#N)CC(=O)N(CC(C)C)[C@@H]1c1ccccc1 | / | . | . | . | / | /

Bioassay records: PubChem BioAssay, The Scripps Research Institute Molecular Screening Center
